Data: ChEMBL document CHEMBL4020718, “Trifluoromethyl arylamides with antileukemia effect and intracellular inhibitory activity over serine/arginine-rich protein kinases (SRPKs)” (Eur J Med Chem, 2017)
Calls of active or inactive are those of the source. The calls are words filed in the database; no cut-off is given here.

What was measured:
[1] = tested on: HL-60; test: Cytotoxicity against human HL60 cells assessed as reduction in cell viability up to 200 uM after 48 hrs by MTT assay; format: functional, cell-based
Outline: (§1)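 Cells (7x10^4/well) in RPMI-1640 with 10% FBS, 37 °C, 5% CO2; exposed to compound dilutions 0–200 µM (medium with 10% FBS, 0.4% DMSO) for 48 h. MTT added, 3 h at 37 °C, formazan dissolved in DMSO, absorbance 540 nm. IC50 from concentration–response; means ± standard deviation of three independent experiments.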

[2] = tested on: Jurkat; test: Cytotoxicity against human Jurkat cells assessed as reduction in cell viability up to 200 uM after 48 hrs by MTT assay; format: functional, cell-based; outline: as §1
[3] = tested on: NALM-6; test: Cytotoxicity against human NALM6 cells assessed as reduction in cell viability up to 200 uM after 48 hrs by MTT assay; format: functional, cell-based; outline: as §1
[4] = tested on: NALM-6; test: Effect on actin expression level in human NALM6 cells at 20 uM after 24 hrs by Western blot analysis; format: ADME, cell-based; conditions: nalm-6, 24 h
Outline: (§2)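 Nalm6 treated 24 h at 20 µM (DMSO vehicle control), lysed at 2x10^7 cells/mL in PBS with 1% NP40, 1 mM EDTA, 150 mM NaCl, 10 mM Tris pH 7.4 plus protease/phosphatase inhibitors; on ice 10 min, sonicated, spun 15000 xg; SDS-PAGE, PVDF, milk block overnight, primary and secondary antibody 2 h each; representative of three.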

[5] = tested on: NALM-6; test: Effect on SRPK1 expression level in human NALM6 cells at 20 uM after 24 hrs by Western blot analysis; format: functional, cell-based; outline: as §2
[6] = tested on: HL-60; test: Antiproliferative activity against human HL60 cells at 20 uM by trypan blue dye exclusion assay; format: functional, cell-based; conditions: TDE = time-dependent effect
Outline: (§3)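 Nalm6 at 1x10^4 or HL60 at 1.5x10^4 cells per well exposed to 20 µM; DMSO (0.4% v/v) as control. Viable cells counted by trypan blue exclusion on a hemocytometer at 0, 24, 48, 72 and 96 h; growth inhibition relative to control.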

[7] = tested on: NALM-6; test: Effect on actin expression level in human NALM6 cells at 20 uM after 24 hrs by qRT-PCR analysis; format: ADME, cell-based; conditions: nalm-6, 24 h
[8] = tested on: NALM-6; test: Effect on SRPK2 expression level in human NALM6 cells at 20 uM after 24 hrs by Western blot analysis; format: functional, cell-based; outline: as §2
[9] = tested on: NALM-6; test: Induction of apoptosis in human NALM6 cells assessed as early apoptotic cells at 20 uM after 12 hrs by Annexin-V/FITC propidium iodide staining based flow cytometric analysis (reference value: 7.40%); format: functional
[10] = tested on: NALM-6; test: Induction of apoptosis in human NALM6 cells assessed as late apoptotic cells at 20 uM after 24 hrs by Annexin-V/FITC propidium iodide staining based flow cytometric analysis (reference value: 1.68%); format: functional
[11] = tested on: HL-60; test: Cytotoxicity against human HL60 cells assessed as cell growth inhibition at 20 uM after 96 hrs by trypan blue dye exclusion assay relative to control; format: functional; conditions: HL-60, 96 h, read-out: GI; outline: as §3
[12] = tested on: NALM-6; test: Induction of autophagy in human NALM6 cells at 20 uM after 24 hrs by acridin orange staining based fluorescence microscopy; format: functional, cell-based
Outline: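 Nalm6 (7x10^4/well) exposed 24 h to 20 µM or 0.4% DMSO, washed in PBS, stained with 1 µM acridine orange at 37 °C for 15 min, washed, resuspended in PBS; autophagosomes (red fluorescence) viewed by fluorescence microscopy; three experiments.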

[13] = tested on: NALM-6; test: Induction of apoptosis in human NALM6 cells assessed as viable cells at 20 uM after 24 hrs by Annexin-V/FITC propidium iodide staining based flow cytometric analysis (reference value: 90.10%); format: functional; conditions: NALM-6, 24 h, read-out: Activity
[14] = tested on: NALM-6; test: Synergistic cytotoxicity against human NALM6 cells assessed as reduction in cell viability by measuring combination index at 17.9 uM after 48 hrs in presence of 1 nM vincristine by MTT assay; format: functional
[15] = tested on: NALM-6; test: Induction of apoptosis in human NALM6 cells assessed as viable cells at 20 uM after 12 hrs by Annexin-V/FITC propidium iodide staining based flow cytometric analysis (reference value: 92.11%); format: functional; conditions: NALM-6, 12 h, read-out: Activity
[16] = tested on: PBMC; test: Cytotoxicity against PHA-stimulated human PBMC assessed as reduction in cell viability at 25 uM after 48 hrs by MTT assay; format: cell-based
Outline: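 Primary peripheral blood mononuclear cells seeded 1x10^5/well in complete RPMI; treated with 25 µM for 48 h. Viability by MTT (3 h, 37 °C, DMSO solubilization, 540 nm), vehicle taken as 100% viability; triplicate experiments, means ± standard deviation.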

[17] = tested on: NALM-6; test: Induction of apoptosis in human NALM6 cells assessed as early apoptotic cells at 20 uM after 24 hrs by Annexin-V/FITC propidium iodide staining based flow cytometric analysis (reference value: 8.22%); format: functional
[18] = tested on: NALM-6; test: Synergistic cytotoxicity against human NALM6 cells assessed as reduction in cell viability by measuring combination index at 8.9 uM after 48 hrs in presence of 0.5 nM vincristine by MTT assay; format: functional
[19] = tested on: NALM-6; test: Induction of apoptosis in human NALM6 cells assessed as necrotic cells at 20 uM after 12 hrs by Annexin-V/FITC propidium iodide staining based flow cytometric analysis (reference value: 0.04%); format: functional
[20] = tested on: NALM-6; test: Induction of apoptosis in human NALM6 cells assessed as necrotic cells at 20 uM after 24 hrs by Annexin-V/FITC propidium iodide staining based flow cytometric analysis (reference value: 0%); format: functional
[21] = tested on: NALM-6; test: Induction of apoptosis in human NALM6 cells assessed as late apoptotic cells at 20 uM after 12 hrs by Annexin-V/FITC propidium iodide staining based flow cytometric analysis (reference value: 0.45%); format: functional
[22] = tested on: NALM-6; test: Antiproliferative activity against human NALM6 cells at 20 uM by trypan blue dye exclusion assay; format: functional, cell-based; conditions: TDE = time-dependent effect; outline: as §3
[23] = tested on: NALM-6; test: Cytotoxicity against human NALM6 cells assessed as cell growth inhibition at 20 uM after 96 hrs by trypan blue dye exclusion assay relative to control; format: functional; conditions: NALM-6, 96 h, read-out: GI; outline: as §3
[24] = Homo sapiens, HL-60, 48 h, read-out: IC50
[25] = Homo sapiens, Jurkat, 48 h, read-out: IC50
[26] = Homo sapiens, NALM-6, 48 h, read-out: IC50

**Q.** Which IC50 [1, 24] does the source give for `O=C(Nc1cc(C(F)(F)F)ccc1NC1CCCCC1)c1ccccc1` here?
**A.** The IC50 was 34.9 µM.

**Q.** What about the IC50 ([2]; jurkat) of the same compound?
**A.** Its IC50 is “Not Active”.

**Q.** What about the IC50 ([3]; nalm-6) of the same compound?
**A.** Its IC50 is “Not Active”.

**Q.** For `O=C(Nc1cc(C(F)(F)F)ccc1Nc1ccc(Br)cc1)c1cccnc1Cl`, which Activity [4] is on record?
**A.** The Activity was “Non-Toxic”.

**Q.** And the IC50 [1, 24]?
**A.** Its IC50 is 14.2 µM.

**Q.** And the Activity [5]?
**A.** Its Activity is “inactive”.

**Q.** And the Activity [6]?
**A.** The Activity was “Tde”.

**Q.** And the Activity [7]?
**A.** Its Activity is “Non-Toxic”.

**Q.** And the Activity [8]?
**A.** The Activity was “inactive”.

**Q.** What about the Activity [9] of the same compound?
**A.** The Activity was 11.7%.

**Q.** And the Activity [10]?
**A.** The Activity was 1.16%.

**Q.** What about the IC50 [2, 25] of the same compound?
**A.** The IC50 was 20.6 µM.

**Q.** What about the inhibition of growth at 20 µM [11] of the same compound?
**A.** The inhibition of growth at 20 µM was 33%.

**Q.** What about the Activity [12] of the same compound?
**A.** The Activity was “Active”.

**Q.** What about the IC50 [3, 26] of the same compound?
**A.** The IC50 was 35.7 µM.

**Q.** What about the viability at 20 µM [13] of the same compound?
**A.** The viability at 20 µM was 86.8%.

**Q.** And the CI [14]?
**A.** Its CI is 1.02.

**Q.** And the viability at 20 µM [15]?
**A.** The viability at 20 µM was 87.9%.

**Q.** What about the Activity [16] of the same compound?
**A.** The Activity was “Toxic”.

**Q.** What about the Activity [17] of the same compound?
**A.** The Activity was 11.91%.

**Q.** What about the CI [18] of the same compound?
**A.** Its CI is 0.57.

**Q.** What about the Activity [19] of the same compound?
**A.** Its Activity is 0%.

**Q.** And the Activity [20]?
**A.** Its Activity is 0.07%.

**Q.** And the Activity [21]?
**A.** The Activity was 0.52%.

**Q.** And the Activity [22]?
**A.** Its Activity is “Tde”.

**Q.** What about the inhibition of growth at 20 µM [23] of the same compound?
**A.** Its inhibition of growth at 20 µM is 37%.

**Q.** With `O=C(Nc1cc(C(F)(F)F)ccc1N1CCCC1)c1ccccc1` as the compound, how does the IC50 ([1]; hl-60) read?
**A.** The IC50 was “Not Active”.

**Q.** And the IC50 ([2]; jurkat)?
**A.** The IC50 was “Not Active”.

**Q.** What about the IC50 ([3]; nalm-6) of the same compound?
**A.** The IC50 was “Not Active”.

**Q.** With `O=C(Nc1cc(C(F)(F)F)ccc1N1CCCC1)c1cccnc1Cl` as the compound, how does the IC50 ([1]; hl-60) read?
**A.** The IC50 was “Not Active”.

**Q.** And the IC50 ([2]; jurkat)?
**A.** Its IC50 is “Not Active”.

**Q.** What about the IC50 ([3]; nalm-6) of the same compound?
**A.** Its IC50 is “Not Active”.

**Q.** How did the IC50 [1, 24] turn out when `O=C(Nc1cc(C(F)(F)F)ccc1NC1CCCCC1)c1ccncc1` was run?
**A.** Its IC50 is 59.2 µM.

**Q.** What about the IC50 [2, 25] of the same compound?
**A.** Its IC50 is 80.9 µM.

**Q.** And the IC50 [3, 26]?
**A.** The IC50 was 59 µM.

**Q.** For `O=C(Nc1cc(C(F)(F)F)ccc1N1CCOCC1)c1ccccc1`, which IC50 ([1]; hl-60) is on record?
**A.** Its IC50 is “Not Active”.

**Q.** And the IC50 ([2]; jurkat)?
**A.** The IC50 was “Not Active”.

**Q.** And the IC50 ([3]; nalm-6)?
**A.** The IC50 was “Not Active”.

**Q.** How did the IC50 [1, 24] turn out when `O=C(Nc1cc(C(F)(F)F)ccc1NC1CCCCC1)c1cccnc1` was run?
**A.** Its IC50 is 48.3 µM.

**Q.** What about the IC50 ([2]; jurkat) of the same compound?
**A.** The IC50 was “Not Active”.

**Q.** And the IC50 [3, 26]?
**A.** Its IC50 is 52.3 µM.

**Q.** For `O=C(Nc1cc(C(F)(F)F)ccc1N1CCOCC1)c1cccnc1`, which IC50 ([1]; hl-60) is on record?
**A.** The IC50 was “Not Active”.

**Q.** What about the IC50 ([2]; jurkat) of the same compound?
**A.** The IC50 was “Not Active”.

**Q.** What about the IC50 ([3]; nalm-6) of the same compound?
**A.** Its IC50 is “Not Active”.

**Q.** `O=C(Nc1cc(C(F)(F)F)ccc1N1CCCC1)c1ccncc1` was tested. Which IC50 ([1]; hl-60) did it give?
**A.** Its IC50 is “Not Active”.

**Q.** And the IC50 ([2]; jurkat)?
**A.** Its IC50 is “Not Active”.

**Q.** And the IC50 ([3]; nalm-6)?
**A.** Its IC50 is “Not Active”.

**Q.** How did the IC50 ([1]; hl-60) turn out when `CCN(CC)c1ccc(C(F)(F)F)cc1NC(=O)c1ccccc1` was run?
**A.** Its IC50 is “Not Active”.

**Q.** And the IC50 ([2]; jurkat)?
**A.** Its IC50 is “Not Active”.

**Q.** What about the IC50 ([3]; nalm-6) of the same compound?
**A.** Its IC50 is “Not Active”.

**Q.** What does the source list for `O=C(Nc1cc(C(F)(F)F)ccc1N1CCOCC1)c1ccncc1`?
**A.** IC50 ([1]; hl-60): Not Active; IC50 ([2]; jurkat): Not Active; IC50 ([3]; nalm-6): Not Active
